Reference: ChEMBL document CHEMBL1125497, “Synthesis and anticonvulsant activity of enaminones” (J Med Chem, 1992)

Experiments:
[1] = Antiepileptic activity in male CF1 mice 30 min after administration measured in subcutaneous pentylenetetrazole (scMet) test at a dose of 300 mg/kg (no. of animals treated /protected); activity value is 1/1; assay type: functional, Mus musculus
[2] = Antiepileptic activity in male CF1 mice 30 min after administration measured in maximum electroshock seizure(MES) test at a dose of 300 mg/kg (no. of animals treated /protected); activity value is 1/1; assay type: functional, Mus musculus
[3] = Antiepileptic activity in male CF1 mice 4 hr after administration measured in maximum electroshock seizure(MES) test at a dose of 300 mg/kg (no. of animals treated /protected); activity value is 1/1; assay type: functional, Mus musculus
[4] = Antiepileptic activity in male CF1 mice 4 hr after administration measured in neurological toxicity (Tox) test at a dose of 300 mg/kg (no. of animals treated /protected); activity value is 0/2; assay type: functional, Mus musculus
[5] = Antiepileptic activity in male CF1 mice 4 hr after administration measured in subcutaneous pentylenetetrazole (scMet) test at a dose of 300 mg/kg; activity value is 0/1; assay type: functional, Mus musculus
[6] = Dose at which anticonvulsant activity was observed in mice; assay type: functional, Mus musculus
[7] = Antiepileptic activity in male CF1 mice 30 min after administration measured in neurological toxicity (Tox) test at a dose of 300 mg/kg (no. of animals treated /protected); activity value is 0/4; assay type: functional, Mus musculus
[8] = Dose elevating electroshock induced seizure by 20% in CF1 mice after ip administration.; assay type: functional, Mus musculus
In short: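 In CF1 male mice (ca. 24–34 g), compound was given ip in 0.5% methylcellulose. The current giving hind limb extension in 50% of mice was found by the up-and-down method, with 15–25 mice per group and a vehicle control group run with each experimental group. At least three doses were tested. The dose raising threshold current by 20% was taken from a plot of dose against % threshold increase.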

[9] = Dose protecting 50% of the mice from tonic hind limb extension at the time of […] after ip administration.; assay type: functional; settings: Mus musculus, Hindlimb
In short: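 Phase II quantification in CF1 male mice (ca. 24–34 g), dosing ip or po in 0.5% methylcellulose suspension. ED50 is protection from tonic hind limb extension in MES. TD50 is rotorod neurotoxicity. Both were read at time of peak effect and derived by Litchfield–Wilcoxon with 95% confidence limits.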

[10] = Antiepileptic activity in male CF1 mice 30 min after administration measured in subcutaneous pentylenetetrazole (scMet) test at a dose of 300 mg/kg (no. of animals treated /protected); activity value is 0/1; assay type: functional, Mus musculus
[11] = Antiepileptic activity in male CF1 mice 30 min after administration measured in maximum electroshock seizure(MES) test at a dose of 300 mg/kg (no. of animals treated /protected); activity value is 0/1; assay type: functional, Mus musculus
[12] = Time of peak anticonvulsant effect in CF1 MICE after ip administration.; assay type: functional, Mus musculus
In short: (§1)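 Male CF1 mice (ca. 24–34 g), compound in 0.5% methylcellulose suspension given ip or po; time (h) at which MES protection (against tonic hind limb extension) peaked was recorded and used for ED50 determination.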

[13] = Antiepileptic activity in male CF1 mice 4 hr after administration measured in neurological toxicity (Tox) test at a dose of 300 mg/kg (no. of animals treated /protected); activity value is 0/4; assay type: functional, Mus musculus
[14] = Antiepileptic activity in male CF1 mice 4 hr after administration measured in subcutaneous pentylenetetrazole (scMet) test at a dose of 300 mg/kg (no. of animals treated /protected); activity value is 0/1; assay type: functional, Mus musculus
[15] = Antiepileptic activity in male CF1 mice 30 min after administration measured in neurological toxicity (Tox) test at a dose of 300 mg/kg (no. of animals treated /protected); activity value is 0/8; assay type: functional, Mus musculus
[16] = Antiepileptic activity in male CF1 mice 0.25 hr after oral administration measured in maximum electroshock seizure(MES) test at a dose of 50 mg/kg (no. of animals treated /protected); activity value is 2/4; assay type: functional, Mus musculus
[17] = Antiepileptic activity in male CF1 mice 0.25 hr after oral administration measured in neurological toxicity (Tox) test at a dose of 50 mg/kg (no. of animals treated /protected); activity value is 0/4; assay type: functional, Mus musculus
[18] = Antiepileptic activity in male CF1 mice 0.5 hr after oral administration measured in maximum electroshock seizure(MES) test at a dose of 50 mg/kg (no. of animals treated /protected); activity value is 4/4; assay type: functional, Mus musculus
[19] = Antiepileptic activity in male CF1 mice 0.5 hr after oral administration measured in neurological toxicity (Tox) test at a dose of 50 mg/kg (no. of animals treated /protected); activity value is 0/4; assay type: functional, Mus musculus
[20] = Antiepileptic activity in male CF1 mice 1 hr after oral administration measured in maximum electroshock seizure(MES) test at a dose of 50 mg/kg (no. of animals treated /protected); activity value is 3/4; assay type: functional, Mus musculus
[21] = Antiepileptic activity in male CF1 mice 1 hr after oral administration measured in neurological toxicity (Tox) test at a dose of 50 mg/kg (no. of animals treated /protected); activity value is 0/4; assay type: functional, Mus musculus
[22] = Antiepileptic activity in male CF1 mice 2 hr after oral administration measured in maximum electroshock seizure(MES) test at a dose of 50 mg/kg (no. of animals treated /protected); activity value is 2/4; assay type: functional, Mus musculus
[23] = Antiepileptic activity in male CF1 mice 2 hr after oral administration measured in neurological toxicity (Tox) test at a dose of 50 mg/kg (no. of animals treated /protected); activity value is 0/4; assay type: functional, Mus musculus
[24] = Antiepileptic activity in male CF1 mice 4 hr after oral administration measured in maximum electroshock seizure(MES) test at a dose of 50 mg/kg (no. of animals treated /protected); activity value is 2/4; assay type: functional, Mus musculus
[25] = Antiepileptic activity in male CF1 mice 4 hr after oral administration measured in neurological toxicity (Tox) test at a dose of 50 mg/kg (no. of animals treated /protected); activity value is 0/4; assay type: functional, Mus musculus
[26] = Oral dose producing neurotoxic effects in 50% of rats; assay type: ADME, organism-based; settings: rat, in vivo
In short: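 Phase VI screen in male Sprague-Dawley rats dosed orally. MES protection and rotorod toxicity were scored as animals responding over animals tested at 0.25, 0.5, 1, 2 and 4 h.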

[27] = Protective index was measured as TD50/ED50 in rat on oral administration; assay type: ADME, organism-based; settings: in vivo, read-out: PI
[28] = Time of peak anticonvulsant effect in CF1 mice; assay type: functional, Mus musculus; in short: as §1
[29] = Time of peak neurotoxic effect in CF1 MICE after ip administration.; assay type: ADME, organism-based; settings: mouse, in vivo
In short: (§2)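 Male CF1 mice (ca. 24–34 g), compound ip in 0.5% methylcellulose suspension; neurological deficit assessed by rotorod test, time (h) of peak neurotoxic effect recorded for TD50 determination.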

[30] = Time of peak neurotoxic effect in CF1 mice; assay type: ADME; settings: mouse, in vivo; in short: as §2
[31] = tested on: Rattus norvegicus; experiment: Average seizure score for the rat cornea 0.5 hr after intraperitoneal administration of 150 mg/Kg of compound; assay type: functional
In short: (§3)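 Sprague-Dawley rats (85–95 g initial) were kindled with 4 s, 8 mA corneal stimulations (butacaine anesthesia) to 10 consecutive stage 5 seizures. After a vehicle shock and a 2-day shock-free period, test drug was given ip or po and a single shock applied at time of peak effect. Seizures were scored on a modified Racine 0–5 scale. ED50 is the dose reducing severity by 50% (Litchfield–Wilcoxon).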

[32] = tested on: Rattus norvegicus; experiment: Average seizure score for the rat cornea 0.5 hr after intraperitoneal administration of 200 mg/Kg of compound; assay type: functional; in short: as §3
[33] = tested on: Rattus norvegicus; experiment: Average seizure score for the rat cornea 0.5 hr after intraperitoneal administration of 0 mg/Kg of compound; assay type: functional
In short: (§4)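 Sprague-Dawley rats (85–95 g initial weight) kindled by corneal stimulation (4 s, 8 mA) twice daily for 5 to 6 days, then once daily until 10 consecutive stage 5 seizures. Butacaine sulfate 1% applied to the cornea as a topical anaesthetic. After a vehicle shock and a 2-day shock-free period, drug given ip, then a single shock at the time of peak effect. Scored on the modified Racine scale (0–5).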

[34] = tested on: Rattus norvegicus; experiment: Average seizure score for the rat cornea 0.5 hr after intraperitoneal administration of 100 mg/Kg of compound; assay type: functional; in short: as §3
[35] = tested on: Rattus norvegicus; experiment: Average seizure score for the rat cornea 0.5 hr after intraperitoneal administration of 250 mg/Kg of compound; assay type: functional; in short: as §3
[36] = tested on: Rattus norvegicus; experiment: Dose reducing the seizure severity in rat cornea 0.5 hr after peroral administration.; assay type: functional; settings: po; in short: as §3
[37] = tested on: Rattus norvegicus; experiment: Dose reducing the seizure severity in rat cornea 1 hr after peroral administration.; assay type: ADME, organism-based; settings: po; in short: as §3
[38] = tested on: Rattus norvegicus; experiment: Intraperitoneal dose (0 mg/Kg) reducing rat corneal kindling 0.5 hr after administration.; assay type: functional; in short: as §4
[39] = tested on: Rattus norvegicus; experiment: Intraperitoneal dose (100 mg/Kg) reducing rat corneal kindling 0.5 hr after administration.; assay type: functional; in short: as §3
[40] = tested on: Rattus norvegicus; experiment: Intraperitoneal dose (150 mg/Kg) reducing rat corneal kindling 0.5 hr after administration.; assay type: functional; in short: as §3
[41] = tested on: Rattus norvegicus; experiment: Intraperitoneal dose (200 mg/Kg) reducing rat corneal kindling 0.5 hr after administration.; assay type: functional; in short: as §3
[42] = tested on: Rattus norvegicus; experiment: Intraperitoneal dose (250 mg/Kg) reducing rat corneal kindling 0.5 hr after administration.; assay type: functional; in short: as §3

With `COC(=O)C1C(=O)C=C(NCc2ccc(Cl)cc2)CC1C` (configuration not stated) the Activity [1] was 1, the Activity [2] was 1 and the Activity [3] was 1. The Activity [4] was 0, the Activity [5] was 0 and the Dose [6] was greater than 100 mg/kg. For the same compound, the Activity [7] was 0.
Work on `COC(=O)C1C(=O)C=C(NCc2ccc(F)cc2)CC1C` (configuration not stated) yielded a Dose [8] of 10 mg/kg, an ED50 [9] of 159 mg/kg and an Activity [10] of 0. For the same compound, the Activity [11] was 0, the TPE [12] was 0.5 and the Activity [3] was 1. For the same compound, the Activity [13] was 0, the Activity [14] was 0 and the Dose [6] was greater than 100 mg/kg. For the same compound, the Activity [15] was 0, the Activity [16] was 2 and the Activity [17] was 0. It also gave an Activity [18] of 4, an Activity [19] of 0 and an Activity [20] of 3. It also gave an Activity [21] of 0, an Activity [22] of 2 and an Activity [23] of 0. The Activity [24] was 2, the Activity [25] was 0 and the TD50 [26] was greater than 230 mg/kg. For the same compound, the selectivity ratio [27] was 4.7.
Compound `CCCC(CCC)C(=O)O` [VALPROIC ACID] has a Dose [8] of 132 mg/kg, an ED50 [9] of 248 mg/kg and a TPE [12] of 0.5. The TPE [28] was 0.25, the TPE [29] was 0.5 and the TPE [30] was 0.25. It also gave an Average seizure score [31] of 1.2, an Average seizure score [32] of 0.1 and an Average seizure score [33] of 5. For the same compound, the Average seizure score [34] was 2.6, the Average seizure score [35] was 0.5 and the ED50 [36] was 96 mg/kg. It also gave an ED50 [37] of 117 mg/kg, a Reduction [38] of 0% and a Reduction [39] of 49%. It also gave a Reduction [40] of 76%, a Reduction [41] of 98% and a Reduction [42] of 90%.
